High-throughput results deposited in PubChem by several laboratories.
TRPML3 ag – human TRPML3 channel agonists, primary screen, cell-based, HEK293 TRPML3-YFP, Fluo-8 calcium fluorescence, 3 µM | Mucolipin-3 (Homo sapiens), Q8TDD5 | 100% = the carbachol control signal | activation, % at 3 µM | hit rate 0.29% among 220,000;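 active means activation above its plate's cutoff, the mean activation of the plate's test wells plus 3 SD, cut at about 12% in these data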;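 further: 0% = DMSO only wells and 100% = carbachol wells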
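Test system – HEK293 line with stable expression of human TRPML3-YFP channel · Control set – carbachol 87 µM final as high control (100%), DMSO as low control (0%) · Signal – Fluo-8 calcium dye fluorescence, ex 470-495, em 515-575 nm · Incubation – 1-h 37 °C dye load, 5-s basal, 120-s post-compound reads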
TAAR1 agonist – human TAAR1 agonists, primary screen, Fluo-8 calcium fluorescence, CHO RD-HGA16 cells | AID 624467, 2012 | activation, % at 3 µM | vehicle wells 0%, saturating PEA agonist 100% | hit rate 0.99% among 360,000;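 active means activation above the mean activation of all test compounds in the run plus 3 SD, cut at about 38% in these data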
Target sequence (Q96RJ0 whole entry, looked up): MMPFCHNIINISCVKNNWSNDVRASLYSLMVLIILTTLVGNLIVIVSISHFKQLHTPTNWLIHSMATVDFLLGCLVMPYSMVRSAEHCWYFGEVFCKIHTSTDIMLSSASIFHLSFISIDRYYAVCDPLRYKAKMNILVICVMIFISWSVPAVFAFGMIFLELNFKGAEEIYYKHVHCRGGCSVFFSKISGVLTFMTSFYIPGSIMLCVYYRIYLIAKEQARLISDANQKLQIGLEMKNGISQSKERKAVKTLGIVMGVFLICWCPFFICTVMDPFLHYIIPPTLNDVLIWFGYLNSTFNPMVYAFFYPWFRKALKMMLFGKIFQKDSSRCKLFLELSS
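System: CHO-derived RD-HGA16 cells with stable Gα16 and human TAAR1. Times: 17-24 h plating, Fluo-8 75 min 37 °C, 30 min RT. Measured by: calcium-sensitive Fluo-8 signal, excitation 470-495, emission 515-575 nm. Read-out basis: % activation relative to PEA EC100 response. Control set: DMSO and PEA EC100. Repeats: no replicates (n 1).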
GPR7 antagonist – GPR7 receptor antagonists, primary screen, cell-based, fluorescence, single concentration. AID 1861, 2009. hit rate 1.1% among 290,000. GPR7-expressing cells, fluorescence antagonist assay. Neuropeptides B/W receptor type 1 (Homo sapiens), P48145. inhibition, % at 4.4 µM; in the data active means inhibition above about 16%, passing the limit was not always enough;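 further: cells stimulated with the agonist NPW; 0% = agonist with vehicle and 100% = vehicle without agonist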
Target sequence (P48145 whole entry, looked up): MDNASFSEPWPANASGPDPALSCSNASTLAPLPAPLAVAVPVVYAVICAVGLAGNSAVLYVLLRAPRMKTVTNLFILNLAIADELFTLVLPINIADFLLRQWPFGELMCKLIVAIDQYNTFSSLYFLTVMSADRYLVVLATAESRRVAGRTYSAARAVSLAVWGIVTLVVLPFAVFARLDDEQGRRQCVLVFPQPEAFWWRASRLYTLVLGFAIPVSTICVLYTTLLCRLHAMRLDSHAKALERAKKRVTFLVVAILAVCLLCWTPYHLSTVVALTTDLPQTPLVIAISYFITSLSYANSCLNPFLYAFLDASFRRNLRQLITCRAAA
TRPN1 ag – zebrafish TRPN1 channel agonists, primary screen, cell-based, HEK293, calcium fluorescence. transient receptor potential cation channel N1 (TRPN1/NompC), Danio rerio. hit rate 0.18% among 220,000. HEK293 zebrafish TRPN1-YFP, Fluo-8 calcium fluorescence; 100% = response to 87 µM carbachol. AID 1424, 2008. activation, % at 3 µM;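 active means activation above its plate's cutoff, the mean activation of test wells on that plate plus 3 SD, cut at about 19% in these data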;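 further: 0% = DMSO alone and 100% = 87 µM carbachol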
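Material: zebrafish TRPN1-YFP in HEK293 cells; Doses: single test compound dose, 3 µM nominal, 0.3% DMSO; Timing: dye loading 1 h at 37 °C, then 30 min room temperature; Technique: intracellular calcium fluorescence with Fluo-8; Benchmarks: high carbachol 87 µM, low DMSO alone.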
LANA-H2B inh – blockers of LANA interaction with H2A/H2B – biochemical, FP readout, HTS, primary screen | Protein LANA1 (Human herpesvirus 8 type P (isolate GK18)), Q9QR71 | cell-free LANA-H2A/H2B peptide, fluorescence polarization | inhibition, % (concentration not given with the values) | hit rate 0.6% among 320,000 | AID 2629, 2010; in the data active means inhibition mostly above about 10%, no sharp cut-off; inactive means mostly below about 6.7%
TAAR1 antagonist – human TAAR1 antagonists, primary screen, Fluo-8 calcium fluorescence, CHO RD-HGA16 cells; Trace amine-associated receptor 1 (Homo sapiens), Q96RJ0; antagonist; inhibition, % at 3 µM; hit rate 1.5% among 360,000;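 active means inhibition above a per-plate cutoff, the mean inhibition of test compounds on that plate plus 3 SD, cut at about 49% in these data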;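 further: 0% = DMSO plus EC80 beta-PEA response and 100% = DMSO alone without agonist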
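Test system – hTAAR1-expressing CHO RD-HGA16 cells, Gα16-coupled · Also added – β-PEA at EC80 concentration, post-compound challenge · Compound – 3 µM, single point · Incubation – dye loading 75 min at 37 °C, then 30 min room temperature · Measured by – Fluo-8 intracellular calcium dye fluorescence, real-time kinetic reads · Benchmarks – vehicle and agonist controls · Replicates – singlicate, one well per test compound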
TAAR1 ag confirm – human TAAR1 agonists, retest of hits, confirmation, Fluo-8 calcium fluorescence, CHO RD-HGA16 cells | shares compounds with TAAR1 agonist | scaled: DMSO 0%, maximal phenethylamine 100% | activation, % at 3 µM | hit rate 82% among 2,400;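 active means activation above a cutoff set at the run's mean compound activation plus 3 SD, cut at about 39% in these data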
Ga16 ag counter – nonselective calcium mobilization agonists, CHO-Ga16 cells, counter-screen for hTAAR1 agonist project, cell-based, fluorescence, CHO-Ga16 parental line | Fluo-8 calcium fluorescence; normalized to maximal ATP response, DMSO zero | activation, % at 3 µM | shares compounds with TAAR1 agonist | hit rate 50% among 2,400;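 active means activation above the run cutoff, the mean activation over all tested wells plus 3 SD, cut at about 12% in these data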;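 further: 0% = DMSO wells and 100% = maximal ATP response on the peak over basal ratio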
TAAR1 desensitize – TAAR1 desensitization by agonist hits, confirmation, counter-screen for TAAR1 agonist project, cell-based, fluorescence, tachyphylaxis | inhibition, % at 3 µM | CHO RD-HGA16 hTAAR1, Fluo-8 calcium, beta-PEA response inhibition | hit rate 46% among 2,400 | shares compounds with TAAR1 agonist;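 active means inhibition above the run cutoff, the mean inhibition of all test compounds plus 3 SD, cut at about 49% in these data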;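 further: beta-PEA stimulus applied at its EC80; loss of beta-PEA calcium signal after compound pretreatment read as receptor desensitization; 0% = DMSO with beta-PEA at EC80 and 100% = DMSO alone without agonist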
Ga16 antag count – inhibition of ATP-evoked calcium response in CHO-Ga16 cells, counter-screen for TAAR1 agonist project, cell-based, fluorescence | shares compounds with TAAR1 agonist | CHO-Ga16 ATP-induced calcium, Fluo-8 fluorescence | inhibition, % at 3 µM | hit rate 39% among 2,400;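 active means inhibition above the plate's mean compound inhibition plus 3 SD, computed per plate, cut at about 22% in these data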;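 further: 0% = EC80 ATP with DMSO and 100% = DMSO wells without ATP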
Starred values were filed as active, the others as inactive; nt = not tested or not shown. Compounds with a hit are over-represented: about 3.4% of the library has one in this group of screens.

SMILES	TRPML3 ag	TAAR1 agonist	GPR7 antagonist	TRPN1 ag	LANA-H2B inh	TAAR1 antagonist	TAAR1 ag confirm	Ga16 ag counter	TAAR1 desensitize	Ga16 antag count
O=C(NCCc1ccccc1)c1ccc([N+](=O)[O-])cc1	0	56*	2	0	1	32	97*	5	57*	-4
C=CCNCCCCOc1ccc(OCc2ccccc2)cc1	1	53*	13	1	1	22	70*	15*	37	17
Cc1ccc2sc(N(CCCN(C)C)C(=O)c3ccc(S(=O)(=O)N(C)C4CCCCC4)cc3)nc2c1C	nt	53*	nt	nt	-1	31	28	13*	21	18
FC(F)(F)c1cccnc1Oc1ccc(C2=NCCS2)cc1	1	84*	-15	1	-1	57*	58*	58*	62*	43*
COc1ccccc1CNC(=O)c1c(N)n(CCCN2CCOCC2)c2nc3ccccc3nc12	0	16	10	1	nt	39	nt	nt	nt	nt
COC(=O)c1ccccc1NC(=O)NCc1ccccc1	0	-1	-7	-2	-10	-18	nt	nt	nt	nt
CCn1nc(C(=O)OCC(=O)c2c[nH]c3ccccc23)c2ccccc2c1=O	0	13	-12	0	9	35	nt	nt	nt	nt
COc1ccc(CC(=O)Nc2ccc(NC(=O)c3ccccc3F)cc2)cc1	0	109*	-1	2	4	99*	60*	35*	42	16
COc1ccc(CCNC2=NCCS2)cc1	1	59*	6	1	1	16	62*	0	37	6
O=C(N[C@@H](Cc1cccnc1)C(=O)N1CCC[C@H]1C(=O)NCCc1ccccc1Cl)c1cccs1	nt	48*	nt	nt	nt	48	82*	4	84*	4
O=C(NCc1ccco1)Nc1c(Cl)cc(Cl)cc1Cl	nt	2	nt	nt	nt	3	nt	nt	nt	nt
CCN(C[C@H]1N[C@@](C)(C(=O)OC)[C@H]2C(=O)N(C)C(=O)[C@@H]12)C(=O)c1ccc(F)cc1	nt	9	nt	nt	nt	-31	nt	nt	nt	nt
Cc1ccc2cc(CN(C(=O)c3ccco3)c3ccccc3C)c(=O)[nH]c2c1	0	-2	-4	0	-3	-9	nt	nt	nt	nt
CCC(=O)Nc1ccc(C(=O)Nc2ccc(Br)cc2F)cc1	2	75*	-13	3	0	83*	14	3	11	13
Cc1cc(C(=O)COC(=O)C2=NNC(=O)CC2)c(C)n1CCc1ccccc1	0	61*	-10	2	0	15	86*	3	76*	10
O=C(Nc1cccnc1)c1cc(Br)c(Br)s1	nt	91*	nt	nt	-6	48	75*	59*	50*	23*
Nc1ccc2ccc(NS(=O)(=O)N3CCCCC3)cc2c1	nt	3	nt	nt	nt	-8	nt	nt	nt	nt
O=S1(=O)CC(N2CCCC2)CN1CCc1ccccc1 (centres undefined)	nt	56*	nt	nt	nt	-7	45*	0	6	16
CCOC(=O)N1CCN(C(=O)c2ccc3c(=O)n(Cc4ccccc4OC)c(=S)[nH]c3c2)CC1	0	12	12	-1	-4	21	nt	nt	nt	nt
Cc1cc(C)cc(OCC(=O)OCCN2C(=O)c3ccccc3C2=O)c1	0	5	-5	-1	3	-3	nt	nt	nt	nt
CC(C)CCCN1C(Nc2ccccc2)=NC[C@@H]1CC(C)C	nt	12	22	nt	0	-7	nt	nt	nt	nt
CC(Oc1ccc(Br)cc1)C(=O)Nc1ccc(S(=O)(=O)Nc2nccs2)cc1 (centres undefined)	nt	35	12	nt	3	36	nt	nt	nt	nt
O=C(CNC(=O)c1ccccc1F)N/N=C\C=C\c1ccccc1	nt	42*	-11	nt	1	29	67*	0	56*	3
O=C(CNC(=O)c1cccc(Cl)c1)N/N=C/c1cccnc1	1	0	-7	0	1	-8	nt	nt	nt	nt
Cc1cc(=O)[nH]c(SCC(=O)N2CCc3ccccc3C2)n1	0	77*	-7	0	0	56*	77*	5	20	12
SMILES	TRPML3 ag	TAAR1 agonist	GPR7 antagonist	TRPN1 ag	LANA-H2B inh	TAAR1 antagonist	TAAR1 ag confirm	Ga16 ag counter	TAAR1 desensitize	Ga16 antag count
O=C1c2ccccc2C(=O)c2c(Nc3ccc(CCO)cc3)ccc(O)c21	0	2	3	-3	9	10	nt	nt	nt	nt
CCc1cc2c(nc1CC)CCCN2S(=O)(=O)c1ccc(C(F)(F)F)cc1	nt	-1	nt	nt	nt	-6	nt	nt	nt	nt
COC(=O)[C@]12C[C@H](CC(=O)NCc3cccc4ccccc34)C(=O)N(Cc3ccccc3)C1=C[C@H](C(C)(C)C)O[C@@H]2C	nt	1	nt	nt	nt	-21	nt	nt	nt	nt
O=C(NCCc1ccccc1)C1CCC(CNS(=O)(=O)c2ccccc2)CC1 (centres undefined)	nt	28	21	nt	1	5	nt	nt	nt	nt
C[C@H](O)[C@@H]1C(=O)N2CCc3c([nH]c4cccc(-c5ccccc5)c34)[C@@H]2C[C@@H]1N(C)C(=O)OCc1ccccc1	nt	0	nt	nt	nt	22	nt	nt	nt	nt
CN(C)S(=O)(=O)c1cccc(NC(=S)NC2CCCCC2)c1	1	6	-13	1	0	-9	nt	nt	nt	nt
CN(C)c1ccc(C=C2SC(=S)NC2=O)cc1	nt	69*	nt	nt	nt	57*	57*	85*	69*	78*
O=C(Nc1ccc2c(c1)OCO2)C1CC(c2ccccc2O)=NO1 (centres undefined)	nt	9	13	nt	1	-2	nt	nt	nt	nt
